In brackets after ≈: the same amount, converted by molar mass. Where a SMILES comes first, the peptide text is derived from it. The star is where a group is joined. βGal = OC[C@H]1O[C@@H](*)[C@H](O)[C@@H](O)[C@H]1O; X1 = OC[C@H]1O[C@H](*)[C@H](O)[C@@H](O)[C@H]1O
Key:
Klebsiella pneumoniae [1] = assay: Minimum inhibitory concentration (lowest peptide concentration) required to prevent visible bacterial growth after 18 hr of incubation at 37 C in Mueller-Hinton broth against Klebsiella pneumoniae 22; assay type: functional
Procedure, shortened: (§1)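 Broth microdilution susceptibility test per NCCLS guidelines, in Mueller–Hinton broth with about 1.5–2.0 × 10^5 CFU/mL inoculum. Plates were incubated 18 h at 37 °C. MIC was taken as the lowest peptide concentration with no visible growth. Strains were ATCC strains or clinical isolates; E. coli O18:K1:H7 Bort is an encapsulated isolate from neonatal spinal fluid, and the S. aureus isolate is MRSA.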

Salmonella enteritidis [2] = assay: Minimum inhibitory concentration (lowest peptide concentration) required to prevent visible bacterial growth after 18 hr of incubation at 37 C in Mueller-Hinton broth against Salmonella enteritidis D5; conditions: Salmonella enterica
Klebsiella pneumoniae [3] = assay: Minimum inhibitory concentration (lowest peptide concentration) required to prevent visible bacterial growth after 18 hr of incubation at 37 C in Mueller-Hinton broth against Klebsiella pneumoniae 79; assay type: functional; procedure, shortened: as §1
[4] = tested on: Staphylococcus epidermidis; assay: Minimum inhibitory concentration (lowest peptide concentration) required to prevent visible bacterial growth after 18 hr of incubation at 37 C in Mueller-Hinton broth against Staphylococcus epidermidis 4; assay type: functional; procedure, shortened: as §1
Acinetobacter baumannii = assay: Minimum inhibitory concentration (lowest peptide concentration) required to prevent visible bacterial growth after 18 hr of incubation at 37 C in Mueller-Hinton broth against Acinetobacter baumannii 118A; assay type: functional; procedure, shortened: as §1
Escherichia coli [5] = assay: Minimum inhibitory concentration (lowest peptide concentration) required to prevent visible bacterial growth after 18 hr of incubation at 37 C in Mueller-Hinton broth against Escherichia coli D22; assay type: functional; procedure, shortened: as §1
Escherichia coli [6] = assay: Minimum inhibitory concentration (lowest peptide concentration) required to prevent visible bacterial growth after 18 hr of incubation at 37 C in Mueller-Hinton broth against Escherichia coli ML-35; assay type: functional; procedure, shortened: as §1
Salmonella typhimurium = assay: Minimum inhibitory concentration (lowest peptide concentration) required to prevent visible bacterial growth after 18 hr of incubation at 37 C in Mueller-Hinton broth against Salmonella Typhimurium ATCC 14028; assay type: functional, Salmonella enterica subsp. enterica serovar Typhimurium; conditions: Salmonella enterica; procedure, shortened: as §1
Salmonella enteritidis [7] = assay: Minimum inhibitory concentration (lowest peptide concentration) required to prevent visible bacterial growth after 18 h of incubation at 37 C in Mueller-Hinton broth against […]; assay type: functional, Salmonella enterica subsp. enterica serovar Enteritidis; conditions: Salmonella enterica; procedure, shortened: as §1
Escherichia coli [8] = assay: Minimum inhibitory concentration (lowest peptide concentration) required to prevent visible bacterial growth after 18 hr of incubation at 37 C in Mueller-Hinton broth against Escherichia coli ATCC 25922; assay type: functional; conditions: ATCC 25922, 18 h; procedure, shortened: as §1
Escherichia coli [9] = assay: Minimum inhibitory concentration (lowest peptide concentration) required to prevent visible bacterial growth after 18 hr of incubation at 37 C in Mueller-Hinton broth against Escherichia coli D21; assay type: functional; procedure, shortened: as §1
Pseudomonas aeruginosa = assay: Minimum inhibitory concentration (lowest peptide concentration) required to prevent visible bacterial growth after 18 hr of incubation at 37 C in Mueller-Hinton broth against Pseudomonas aeruginosa ATCC 27853; assay type: functional; conditions: ATCC 27853, 18 h; procedure, shortened: as §1
Staphylococcus aureus = assay: Minimum inhibitory concentration (lowest peptide concentration) required to prevent visible bacterial growth after 18 hr of incubation at 37 C in Mueller-Hinton broth against Staphylococcus aureus G; assay type: functional; procedure, shortened: as §1
Escherichia coli [10] = assay: Minimum inhibitory concentration (lowest peptide concentration) required to prevent visible bacterial growth after 18 hr of incubation at 37 C in Mueller-Hinton broth against Escherichia coli O18:K1:H7; assay type: functional; procedure, shortened: as §1

MIC (Klebsiella pneumoniae [1]) [µM] | MIC (Salmonella enteritidis [2]) [µM] | MIC (Klebsiella pneumoniae [3]) [µM] | MIC [4] [µM] | MIC (Acinetobacter baumannii) [µM] | MIC (Escherichia coli [5]) [µM] | MIC (Escherichia coli [6]) [µM] | MIC (Salmonella typhimurium) [µM] | MIC (Salmonella enteritidis [7]) [µM] | MIC (Escherichia coli [8]) [µM] | MIC (Escherichia coli [9]) [µM] | MIC (Pseudomonas aeruginosa) [µM] | MIC (Staphylococcus aureus) [µM] | MIC (Escherichia coli [10]) [µM] | Compound
128 | 16 | 64 | > 64 | > 128 | > 64 | 2 | 32 | 8 | 4 | > 128 | > 128 | > 64 | 8 | H-GKPRPYSPRPTSHPRPIRV-OH [DROSOCIN]
32 (≈ 75.5 µg/mL) | 2 (≈ 4.72 µg/mL) | 32 (≈ 75.5 µg/mL) | > 64 | > 128 | 2 (≈ 4.72 µg/mL) | 2 (≈ 4.72 µg/mL) | 8 (≈ 18.9 µg/mL) | 4 (≈ 9.44 µg/mL) | 2 (≈ 4.72 µg/mL) | > 64 | > 128 | > 64 | 2 (≈ 4.72 µg/mL) | CC[C@H](C)[C@H](NC(=O)[C@@H]1CCCN1C(=O)[C@H](CCCN=C(N)N)NC(=O)[C@@H]1CCCN1C(=O)[C@H](Cc1c[nH]cn1)NC(=O)[C@H](CO)NC(=O)[C@@H](NC(=O)[C@@H]1CCCN1C(=O)[C@H](CCCN=C(N)N)NC(=O)[C@@H]1CCCN1C(=O)[C@H](CO)NC(=O)[C@H](Cc1ccc(O)cc1)NC(=O)[C@@H]1CCCN1C(=O)[C@H](CCCN=C(N)N)NC(=O)[C@@H]1CCCN1C(=O)[C@H](CCCCN)NC(=O)CN)[C@@H](C)O[C@H]1O[C@H](CO)[C@H](O)[C@H](O)[C@H]1O)C(=O)N[C@@H](CCCN=C(N)N)C(=O)N[C@H](C(=O)O)C(C)C (H-GKPRPYSPRPT(X1)SHPRPIRV-OH)
16 (≈ 37.8 µg/mL) | 4 (≈ 9.44 µg/mL) | 8 (≈ 18.9 µg/mL) | > 64 | > 128 | 2 (≈ 4.72 µg/mL) | 1 (≈ 2.36 µg/mL) | 8 (≈ 18.9 µg/mL) | 4 (≈ 9.44 µg/mL) | 4 (≈ 9.44 µg/mL) | > 64 | > 128 | > 64 | 2 (≈ 4.72 µg/mL) | CC[C@H](C)[C@H](NC(=O)[C@@H]1CCCN1C(=O)[C@H](CCCN=C(N)N)NC(=O)[C@@H]1CCCN1C(=O)[C@H](Cc1c[nH]cn1)NC(=O)[C@H](CO)NC(=O)[C@@H](NC(=O)[C@@H]1CCCN1C(=O)[C@H](CCCN=C(N)N)NC(=O)[C@@H]1CCCN1C(=O)[C@H](CO)NC(=O)[C@H](Cc1ccc(O)cc1)NC(=O)[C@@H]1CCCN1C(=O)[C@H](CCCN=C(N)N)NC(=O)[C@@H]1CCCN1C(=O)[C@H](CCCCN)NC(=O)CN)[C@@H](C)O[C@@H]1O[C@H](CO)[C@H](O)[C@H](O)[C@H]1O)C(=O)N[C@@H](CCCN=C(N)N)C(=O)N[C@H](C(=O)O)C(C)C (H-GKPRPYSPRPT(βGal)SHPRPIRV-OH)
> 128 | 32 | > 128 | > 64 | > 64 | > 64 | 32 | > 64 | > 64 | 64 | > 64 | > 128 | > 64 | 64 | H-GKPRPYSPRPSHPRPIRV-OH
> 128 | 8 | > 128 | > 64 | > 128 | > 64 | 16 | 32 | 16 | 64 | > 128 | > 128 | > 64 | 16 | H-GKPRPYSPRPASHPRPIRV-OH
